According to ChEMBL document CHEMBL4354819, “Discovery of Novel Small Molecule Dual Inhibitors Targeting Toll-Like Receptors 7 and 8” (J Med Chem, 2019):
Each block holds one compound with its values, some of them ahead of it. Activity calls are given as the source filed them. The calls are words filed in the database; no cut-off is given here.

Key:
[1] = test system: HEK293; assay: Cytotoxicity against human HEK293 cells transfected with human TLR8 assessed as reduction in cell viability up to 5 uM incubated for 16 hrs by WST-1 assay; assay type: cell-based; details: hek293, 16 h
[2] = target: Toll-like receptor 3 (Homo sapiens) (UniProt O15455); assay: Inhibition of human TLR3 expressed in HEK293 cells assessed as reduction in poly(I:C)-induced NFkappaB production at 1.5 to 5 uM incubated for 16 hrs by quanti-blue SEAP assay; assay type: cell-based
Procedure, shortened: (§1)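 Selectivity panel in stably transfected HEK 293-Blue cells, each overexpressing one human TLR with an inducible SEAP reporter. Agonists: Pam3CSK4 (TLR1/2), Pam2CSK4 (TLR2/6), poly(I:C) (TLR3), LPS (TLR4), R848 (TLR7/8), ODN 2006 (TLR9). Cells were exposed to compound for 16 h. Activity = (raw − untreated)/(ligand + solvent − untreated), with ligand + solvent set as 100%.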

[3] = target: T1, Toll-like receptor 9 (Homo sapiens) (UniProt Q9NR96); assay: Inhibition of human TLR9 expressed in HEK293 cells assessed as reduction in ODN-2006-induced NFkappaB production at 1.5 uM incubated for 16 hrs by quanti-blue SEAP assay; assay type: cell-based; procedure, shortened: as §1
T1 sequence (whole entry): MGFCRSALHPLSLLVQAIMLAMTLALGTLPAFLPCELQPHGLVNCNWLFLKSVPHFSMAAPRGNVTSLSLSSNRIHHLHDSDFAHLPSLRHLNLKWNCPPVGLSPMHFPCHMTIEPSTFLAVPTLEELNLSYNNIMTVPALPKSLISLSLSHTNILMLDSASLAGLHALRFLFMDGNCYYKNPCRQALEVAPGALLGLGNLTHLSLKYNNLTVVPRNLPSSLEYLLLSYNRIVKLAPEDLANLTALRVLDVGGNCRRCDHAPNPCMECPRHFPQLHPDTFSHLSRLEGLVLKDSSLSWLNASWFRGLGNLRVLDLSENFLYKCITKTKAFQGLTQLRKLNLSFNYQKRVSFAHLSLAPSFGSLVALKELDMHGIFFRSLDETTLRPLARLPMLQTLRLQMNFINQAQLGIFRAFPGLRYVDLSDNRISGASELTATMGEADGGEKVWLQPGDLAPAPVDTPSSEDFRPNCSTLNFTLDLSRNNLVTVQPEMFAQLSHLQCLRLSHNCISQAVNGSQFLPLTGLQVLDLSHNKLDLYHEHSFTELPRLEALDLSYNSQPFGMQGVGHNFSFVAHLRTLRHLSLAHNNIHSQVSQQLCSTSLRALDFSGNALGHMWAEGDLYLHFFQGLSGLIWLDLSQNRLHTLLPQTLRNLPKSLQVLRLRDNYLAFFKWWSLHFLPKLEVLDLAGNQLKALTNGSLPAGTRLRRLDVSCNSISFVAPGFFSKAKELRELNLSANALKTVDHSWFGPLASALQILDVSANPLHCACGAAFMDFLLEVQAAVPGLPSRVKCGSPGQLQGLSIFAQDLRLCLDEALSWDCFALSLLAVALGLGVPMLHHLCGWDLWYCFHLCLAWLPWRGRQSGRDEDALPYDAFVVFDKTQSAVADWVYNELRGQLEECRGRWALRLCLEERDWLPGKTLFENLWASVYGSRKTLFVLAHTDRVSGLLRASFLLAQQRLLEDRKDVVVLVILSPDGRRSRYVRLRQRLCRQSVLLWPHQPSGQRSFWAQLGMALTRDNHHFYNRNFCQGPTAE

[4] = test system: THP-1; assay: Inhibition of IFN mediated immune response in human THP1 cells assessed as inhibition of 3p-hpRNA-induced RIG1 signalling pathway at 5 to 20 uM incubated for 16 hrs by luciferase assay; assay type: functional, cell-based
Procedure, shortened: (§2)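 THP1-Dual monocytes carrying Lucia luciferase and SEAP reporters were stimulated with 3p-hpRNA (RIG-I agonist) or Y-form dsDNA G3-YSD (cGAS agonist), with or without compound. Secreted Lucia luciferase luminescence was measured as the type I IFN read-out. Mean ± s.d., n = 3 independent experiments.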

[5] = test system: THP-1; assay: Inhibition of IFN mediated immune response in human THP1 cells assessed as inhibition of 3p-hpRNA-induced RIG1 signalling pathway at 20 uM incubated for 16 hrs by luciferase assay; assay type: functional, cell-based; procedure, shortened: as §2
[6] = target: Toll-like receptor 7 (Mus musculus) (UniProt P58681); assay: Inhibition of endogenous mouse TLR7 in mouse RAW264.7 cells assessed as resiquimod-induced NO production at < 5 uM incubated for 18 to 24 hrs
[7] = test system: THP-1; assay: Cytotoxicity against human THP1 cells transfected with human TLR7/8 assessed as reduction in cell viability at 100 uM incubated for 16 hrs by WST-1 assay; assay type: cell-based; details: thp-1, 16 h

Chain of Toll-like receptor 7 (Mus musculus) (P58681 whole entry, looked up): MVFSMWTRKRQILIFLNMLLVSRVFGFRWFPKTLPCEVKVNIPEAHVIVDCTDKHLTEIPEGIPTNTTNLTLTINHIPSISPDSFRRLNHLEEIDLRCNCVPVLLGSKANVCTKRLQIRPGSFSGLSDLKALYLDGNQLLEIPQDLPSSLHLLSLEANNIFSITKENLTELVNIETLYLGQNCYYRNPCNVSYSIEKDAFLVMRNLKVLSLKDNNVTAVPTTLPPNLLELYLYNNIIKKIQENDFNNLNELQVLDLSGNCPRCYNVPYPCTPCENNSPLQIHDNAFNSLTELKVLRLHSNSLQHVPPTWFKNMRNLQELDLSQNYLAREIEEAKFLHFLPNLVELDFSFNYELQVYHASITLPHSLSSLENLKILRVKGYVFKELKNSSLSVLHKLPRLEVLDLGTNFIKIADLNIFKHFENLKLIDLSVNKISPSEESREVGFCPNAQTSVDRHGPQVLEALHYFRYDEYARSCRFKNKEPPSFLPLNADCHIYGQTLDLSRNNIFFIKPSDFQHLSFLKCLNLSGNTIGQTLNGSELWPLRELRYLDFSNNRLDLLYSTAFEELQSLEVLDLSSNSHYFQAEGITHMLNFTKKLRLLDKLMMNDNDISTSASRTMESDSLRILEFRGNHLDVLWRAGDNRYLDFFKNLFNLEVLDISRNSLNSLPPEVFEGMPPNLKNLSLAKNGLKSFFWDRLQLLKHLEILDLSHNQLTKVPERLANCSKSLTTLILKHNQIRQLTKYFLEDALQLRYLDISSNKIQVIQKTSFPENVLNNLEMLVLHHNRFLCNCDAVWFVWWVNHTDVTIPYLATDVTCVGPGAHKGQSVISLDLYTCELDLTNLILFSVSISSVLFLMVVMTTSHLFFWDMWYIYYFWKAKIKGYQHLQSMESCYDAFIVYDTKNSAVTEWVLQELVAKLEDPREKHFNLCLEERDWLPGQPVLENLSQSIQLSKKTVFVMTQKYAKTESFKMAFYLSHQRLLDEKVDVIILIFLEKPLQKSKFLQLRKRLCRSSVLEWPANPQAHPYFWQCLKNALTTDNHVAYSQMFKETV
Chain of Toll-like receptor 3 (Homo sapiens) (O15455 whole entry): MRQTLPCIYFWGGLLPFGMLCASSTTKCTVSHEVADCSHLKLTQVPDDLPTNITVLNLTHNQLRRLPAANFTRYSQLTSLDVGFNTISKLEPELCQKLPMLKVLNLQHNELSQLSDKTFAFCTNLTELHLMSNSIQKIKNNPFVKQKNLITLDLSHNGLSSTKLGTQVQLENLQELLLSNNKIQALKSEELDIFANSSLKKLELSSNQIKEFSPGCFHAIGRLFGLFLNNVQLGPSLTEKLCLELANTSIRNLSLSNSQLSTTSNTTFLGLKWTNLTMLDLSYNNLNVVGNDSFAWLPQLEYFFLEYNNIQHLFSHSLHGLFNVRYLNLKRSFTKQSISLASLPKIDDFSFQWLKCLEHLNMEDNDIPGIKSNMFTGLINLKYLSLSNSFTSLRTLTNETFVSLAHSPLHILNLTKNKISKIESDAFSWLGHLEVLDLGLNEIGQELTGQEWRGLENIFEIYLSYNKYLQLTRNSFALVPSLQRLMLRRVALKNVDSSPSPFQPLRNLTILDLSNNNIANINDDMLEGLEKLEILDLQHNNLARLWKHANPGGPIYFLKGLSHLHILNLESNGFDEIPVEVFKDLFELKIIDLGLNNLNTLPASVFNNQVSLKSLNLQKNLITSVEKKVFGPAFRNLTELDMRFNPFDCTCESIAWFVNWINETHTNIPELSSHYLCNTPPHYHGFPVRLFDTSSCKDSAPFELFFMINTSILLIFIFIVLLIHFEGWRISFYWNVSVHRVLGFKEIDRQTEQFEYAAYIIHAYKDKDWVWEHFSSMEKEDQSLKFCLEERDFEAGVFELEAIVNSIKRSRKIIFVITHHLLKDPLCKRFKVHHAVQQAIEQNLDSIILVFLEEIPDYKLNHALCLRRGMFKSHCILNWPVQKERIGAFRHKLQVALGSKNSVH

inhibition [2]: inactive | inhibition [3]: inactive
SMILES: O=C(Nc1ccc(Oc2cc(C(F)(F)F)cc(C(F)(F)F)c2)cc1)c1c(F)cccc1Cl
Activity [1]: Non-Toxic

SMILES: O=C(Nc1ccc(Oc2cncc(C(F)(F)F)c2)cc1)c1c(F)cccc1Cl
inhibition [4]: Active

inhibition [6]: inactive
SMILES: O=[N+]([O-])c1c(I)cccc1Oc1ccc(-c2nnco2)cc1
inhibition [5]: Active | Activity [7]: Toxic
